ChEMBL document CHEMBL1147889, “Synthesis of 6- and 9-alkylaminomethyl furoflavones as gastroprotective agents” (2007)

Columns and labels:
Format in all cases: functional, Stomach
Rattus norvegicus [1] = organism: Rattus norvegicus; test: Preventive index against ethnol-induced gastric ulcer rat in treated group to control group
Method in brief: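 Preventive index = percentage inhibition of gastric mucosal damage: PI = 100 − (ulcer index of treated group / ulcer index of control group × 100). Ulcer index is the summed caliper-measured lesion lengths, taken 1 h after oral 1 ml 70% ethanol in 36 h fasted rats dosed 1 h before ethanol. Compared by one-way ANOVA.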

Rattus norvegicus [2] = test: Gastroprotective activity against ethanol-induced gastric ulcer in fasted rat accessed as number of ulcer at 20 mg/kg, ip; settings: route intraperitoneal
Method in brief: (§1)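 Rats housed singly, fasted 36 h; test drug given, then 1 h later ulcer induced by oral 1 ml 70% ethanol in distilled water. Killed by cervical dislocation 1 h after ethanol; stomach opened along greater curvature, saline-rinsed, pinned flat. Ulcers counted; each lesion length measured by Vernier caliper, summed as ulcer index. Mean, SD, SE; one-way ANOVA then LSD pairwise test.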

Rattus norvegicus [3] = test: Gastroprotective activity against ethanol-induced gastric ulcer in fasted rat accessed as gastric ulcer index at 20 mg/kg, ip; settings: route intraperitoneal; method in brief: as §1

SMILES	Preventive_index (Rattus norvegicus [1])	Activity (Rattus norvegicus [2])	Activity (Rattus norvegicus [3]) [mm]
COc1c2ccoc2cc2oc(-c3ccc(Cl)cc3)cc(=O)c12	34.5	25.5	33.2
COc1c2occc2c(OC)c2c(=O)c(CN3CCN(C)CC3)c(-c3cccnc3)oc12	44.4	18.8	28.2
COc1c2ccoc2cc2oc(-c3ccccc3)c(CN3CCOCC3)c(=O)c12	41.6	21.8	29.6
COc1ccc(-c2cc(=O)c3c(OC)c4ccoc4cc3o2)cc1	52.6	19.7	24
O=c1cc(-c2ccccc2)oc2cc3occc3c(O)c12	24.3	25.5	38.3
COc1c2ccoc2c(CN2CCOCC2)c2oc(-c3cccnc3)cc(=O)c12	19.5	25	40.8
COc1c2ccoc2c(CN2CCN(C)CC2)c2oc(-c3cccnc3)cc(=O)c12	41.5	23.7	29.7
O=c1cc(-c2ccc(Cl)cc2)oc2cc3occc3c(O)c12	33.9	22.2	33.5
O=c1cc(-c2ccc(Cl)cc2)oc2c(CN3CCOCC3)c3occc3c(O)c12	16.1	28.5	42.5
COc1c2ccoc2cc2oc(-c3cccnc3)c(CN(C)C)c(=O)c12	38.8	21.2	31
COc1c2ccoc2c(CN2CCOCC2)c2oc(-c3ccccc3)cc(=O)c12	21.4	27.8	39.8
COc1c2ccoc2c(CN2CCOCC2)c2oc(-c3ccc(Cl)cc3)cc(=O)c12	26.6	26	37.2
O=c1cc(-c2ccccc2)oc2c(CN3CCOCC3)c3occc3c(O)c12	26	26.5	37.5
COc1c2ccoc2cc2oc(-c3ccccc3)cc(=O)c12 [PINNATIN]	31.3	23.7	34.8
